Reference: article PMC3880621 (Journal of medicinal chemistry, 2013)

Key:
Guinea pig serum = format: in vitro ADME; conditions: pH 7.4, 37°C; for first-order rate constant k2 of loss of 241 nm peak: 2% guinea pig serum, second, slow process
Summary of the method: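 Test compound added from a 1000× DMSO stock to 50 μM DTPA in Ca/Mg-free DPBS, pH 7.4, with 2% guinea pig serum at 37°C; blank was buffer plus serum. UV spectra taken every second for 600 s, then every 60–120 s; total scan 2500 s to 62 h. Rate constants from fitting A = ΔAe^(−kt) + A∞.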

Stomach ulcerogenicity = format: in vivo, Sprague-Dawley rats; conditions: rats; for ulcer index: 1.38 mmol/kg p.o., 6 h post-administration; for ulcerogenicity compared to control: 1.38 mmol/kg
Summary of the method: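 Sprague-Dawley rats fasted 24 h with water available, then dosed orally at 1.38 mmol/kg suspended in 1.2 mL 1% methylcellulose; controls received vehicle. Killed by CO2 at 6 h; stomachs removed onto ice and lesions inspected under a magnifier, scored by size. Ulcer index = summed ulcer length per stomach, averaged over the animals in the group.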

[1] = format: physicochemical; conditions: for rate of decomposition of NONO-salicylate derivatives: spontaneous, pH not printed at the place
HUVECs = test: MTT cell viability assay, HUVECs; format: cell-based, human; conditions: 48 h, 25-100 μM, n = 1
Summary of the method: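 HUVECs kept in endothelial growth medium at 37°C, 5% CO2, 80% humidity. Seeded at 8,000–10,000 per well, grown overnight, then treated 48 h across a concentration range (prodrugs 0–200 μM). MTT (2 mg/mL solution) added for 1 h at 37°C; medium removed, formazan dissolved in DMSO, absorbance read at 550 nm. One experiment, at least triplicate wells.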

[2] = Fetal bovine serum induced hydrolysis, followed spectrophotometrically; format: in vitro ADME; conditions: pH 7.4, 37°C, n = 1
GAPDH = GAPDH (Homo sapiens, UniProt P04406); test: GAPDH activity in A549 cells; format: cell-based; conditions: 100 μM, 1 h
GAPDH, sequence (P04406 whole entry): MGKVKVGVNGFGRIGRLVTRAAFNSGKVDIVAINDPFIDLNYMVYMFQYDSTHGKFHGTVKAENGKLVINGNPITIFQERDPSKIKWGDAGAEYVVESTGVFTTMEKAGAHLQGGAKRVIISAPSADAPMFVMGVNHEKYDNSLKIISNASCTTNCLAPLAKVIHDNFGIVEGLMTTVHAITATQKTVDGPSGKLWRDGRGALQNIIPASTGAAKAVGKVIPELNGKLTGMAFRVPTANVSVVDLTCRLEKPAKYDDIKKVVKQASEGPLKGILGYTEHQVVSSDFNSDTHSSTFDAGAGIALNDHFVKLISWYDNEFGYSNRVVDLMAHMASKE
Summary of the method: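 A549 cells, seeded at 30,000 per well and grown overnight, exposed to test compound at 100 μM for 1 h at 37°C. Cells lysed in kit lysis buffer for 20 min at 4°C. Lysate mixed with kit mastermix; fluorescence read at 570 nm with excitation at 540 nm. Triplicate; mean ± SD; one-way ANOVA versus untreated control.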

[3] = test system: isolated murine ventricular myocytes; format: cell-based, mouse; conditions: 500 μM
COX-2 = test: PGE2 levels in A549 cells; format: cell-based, human; conditions: 25 and 50 μM, 24 h
Summary of the method: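 A549 cells grown in RPMI 1640 with 10% FBS and penicillin/streptomycin. Seeded at 50,000 per well, grown 12 h, then given test compound at 25 or 50 μM (0.1% DMSO) for 24 h at 37°C. Supernatant PGE2 measured by competitive EIA (AChE tracer plus monoclonal antibody, overnight at 4°C), developed with Ellman's reagent, absorbance at […]. Triplicate.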

[4] = test system: various cancer cells lines; conditions: read-out: IC50 (cytotoxicity); cited from earlier work
[5] = pH 7.4, PBS with 50 μM DTPA, 37°C

In the case of `CCN(CC)/[N+]([O-])=N/OCOC(=O)c1ccccc1OC(C)=O` [DEA/NO-aspirin, O^2-(Acetylsalicyloyloxymethyl)-1-(N,N-diethylamino)-diazen-1-ium-1,2-diolate], the “first-order rate constant k2 of loss of 241 nm peak” value (Guinea pig serum) is reported as “(1.1 ± 0.6) × 10^−3 s^−1”, the ulcer index (Stomach ulcerogenicity) is reported as 0 and the “ulcerogenicity compared to control” value (Stomach ulcerogenicity) is reported as “not significantly increased compared to control”. For the same compound, the “first-order rate constant of decomposition at 241 nm” value [1, 5] was 5.3e-06 s⁻¹, the “rate constant of initial growth near 250 nm (production of DEA/NO)” value ([1]; pH 10, 37°C) was “(4.5 ± 0.6) × 10^−5 s^−1” and the “effect on viability of HUVECs” value (HUVECs) was “no effect on viability up to 100 μM”.

With `CCN(CC)/[N+]([O-])=N/OCOC(=O)c1ccccc1O` [DEA/NO-salicylate, O^2-(2-hydroxybenzoyloxymethyl)-1-(N,N-diethylamino)-diazen-1-ium-1,2-diolate] the “rate of decomposition of NONO-salicylate derivatives” value [1] was 3.1e-05 s⁻¹.

With `CC(C)N/[N+]([O-])=N/[O-].[Na+]` [IPA/NO, sodium 1-(N-isopropylamino)diazen-1-ium-1,2-diolate, reference compound] the “rate constant of hydrolysis/decomposition at pH 10” value ([1]; pH 10, 37°C) was 4.1 × 10^−4 s^−1.

With `CC(=O)Oc1ccccc1C(=O)OCO/N=[N+](\[O-])NC(C)C` [IPA/NO-aspirin, O^2-(Acetylsalicyloyloxymethyl)-1-(N-isopropylamino)-diazen-1-ium-1,2-diolate] the “first-order rate constant k2 of loss of 241 nm peak” value (Guinea pig serum) was “(6.5 ± 0.12) × 10^−4 s^−1”, the “rate constant of decomposition with FBS” value [2] was 2.7e-05 s⁻¹ and the “inhibition of GAPDH activity” value (GAPDH) was “highest”. For the same compound, the “ulcerogenicity compared to control” value (Stomach ulcerogenicity) was “not significantly increased compared to control”, the “change of time of half-relaxation from peak shortening” value ([3]; mean ± SEM) was −17 ± 3% and the “increase in sarcomere shortening from control” value ([3]; n = 12, mean ± SEM) was “+201 ± 18%”. The “first-order rate constant of decomposition at 241 nm” value [1, 5] was “(2.6 ± 0.2) × 10^−5 s^−1”, the “rate constant of hydrolysis/decomposition at pH 10” value ([1]; pH 10, 37°C) was “(3.5 ± 0.8) × 10^−3 s^−1” and the “effect on viability of HUVECs” value (HUVECs) was “no effect on viability up to 100 μM”. For the same compound, the PGE2 levels (COX-2) was “decreased most significantly”.

In the case of `CC(C)N/[N+]([O-])=N/OCOC(=O)c1ccccc1O` [IPA/NO-salicylate, O^2-(2-hydroxybenzoyloxymethyl)-1-(N-isopropylamino)-diazen-1-ium-1,2-diolate], the “rate of decomposition of NONO-salicylate derivatives” value [1] is reported as 7e-05 s⁻¹.

For `CC(=O)Oc1ccccc1C(=O)O` [aspirin, acetylsalicylic acid, reference compound], the “rate of hydrolysis in the presence of guinea pig serum” value (Guinea pig serum; guinea pig serum) was “(4.7 ± 0.17) × 10^−4 s^−1”, the ulcer index (Stomach ulcerogenicity) was 57.4 ± 3.1 and the “first-order rate constant of spontaneous hydrolysis at 295 nm” value [1, 5] was 9.8e-06 s⁻¹. For the same compound, the “rate constant of hydrolysis/decomposition at pH 10” value ([1]; pH 10, 37°C) was “(1.6 ± 0.5) × 10^−4 s^−1” and the IC50 [4] was greater than 1 mM.
